# Molecular target: T1, Polyunsaturated fatty acid 5-lipoxygenase (Rattus norvegicus, UniProt P12527)
# T1 sequence (P12527 whole entry): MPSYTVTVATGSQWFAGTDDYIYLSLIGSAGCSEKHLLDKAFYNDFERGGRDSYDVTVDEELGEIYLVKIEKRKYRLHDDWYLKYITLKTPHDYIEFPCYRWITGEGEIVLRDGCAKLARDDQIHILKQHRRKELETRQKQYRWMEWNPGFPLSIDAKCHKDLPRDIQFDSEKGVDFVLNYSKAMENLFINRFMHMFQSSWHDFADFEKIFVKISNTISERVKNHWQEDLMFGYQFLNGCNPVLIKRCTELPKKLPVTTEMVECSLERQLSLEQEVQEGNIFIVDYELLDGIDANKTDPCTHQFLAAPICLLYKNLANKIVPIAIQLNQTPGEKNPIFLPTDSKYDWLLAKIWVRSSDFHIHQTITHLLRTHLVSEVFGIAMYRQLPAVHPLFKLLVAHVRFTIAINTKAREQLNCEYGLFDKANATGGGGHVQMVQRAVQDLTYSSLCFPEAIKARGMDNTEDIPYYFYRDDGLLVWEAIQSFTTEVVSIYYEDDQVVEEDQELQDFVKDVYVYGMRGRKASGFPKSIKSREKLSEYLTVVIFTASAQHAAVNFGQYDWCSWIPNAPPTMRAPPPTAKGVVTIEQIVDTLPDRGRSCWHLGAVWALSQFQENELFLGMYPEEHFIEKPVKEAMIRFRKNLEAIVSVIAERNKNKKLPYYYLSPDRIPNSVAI
# Assay: Inhibitory activity against 5-lipoxygenase obtained from rat basophilic leukemia cells
# Method in brief: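 IC50 was determined against 5-LO in a broken RBL-1 cell assay, using a crude enzyme preparation from rat basophilic leukemia cells.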
smiles,measurement,value
"Oc1oc(CCC#Cc2ccccc2CSc2ccccc2)c(O)c1O [3,4-Dihydroxy-5-[4-(2-phenylsulfanylmethyl-phenyl)-but-3-ynyl]-5H-furan-2-one]",IC50,300 nM
